Calls of active or inactive are those of the source. No cut-off for these calls is given here.
Assays:
[1] = Binding affinity to Fe(2) assessed as half maximal concentration required for binding 20 uM Fe(2) in pH 7.0 sodium phosphate buffer
Method in brief: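 Ligand at 3–500 µM in 10 mM sodium phosphate pH 7.0, started by adding freshly made FeSO4 (20 µM). Equilibrated 15 min, then absorbance read at complex λmax with the no-ligand blank subtracted. Absorbance plotted against log ligand, and Fe20-EC50 taken by sigmoidal non-linear regression. Triplicate; mean ± SE.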

[2] = molecular target: Egl nine homolog 1 (Homo sapiens) (UniProt Q9GZT9); assay: Inhibition of N-terminal hexa-histidine tagged human PHD2 (181 to 426 amino acids) at 10 uM pre-incubated for 2 mins followed by alpha-ketoglutarate addition using HIF1alpha peptide (556 to 574 amino acids) and 50 uM FeSO4 by RP-HPLC method
Egl nine homolog 1 (Homo sapiens), sequence (Q9GZT9 2-426 limits assumed): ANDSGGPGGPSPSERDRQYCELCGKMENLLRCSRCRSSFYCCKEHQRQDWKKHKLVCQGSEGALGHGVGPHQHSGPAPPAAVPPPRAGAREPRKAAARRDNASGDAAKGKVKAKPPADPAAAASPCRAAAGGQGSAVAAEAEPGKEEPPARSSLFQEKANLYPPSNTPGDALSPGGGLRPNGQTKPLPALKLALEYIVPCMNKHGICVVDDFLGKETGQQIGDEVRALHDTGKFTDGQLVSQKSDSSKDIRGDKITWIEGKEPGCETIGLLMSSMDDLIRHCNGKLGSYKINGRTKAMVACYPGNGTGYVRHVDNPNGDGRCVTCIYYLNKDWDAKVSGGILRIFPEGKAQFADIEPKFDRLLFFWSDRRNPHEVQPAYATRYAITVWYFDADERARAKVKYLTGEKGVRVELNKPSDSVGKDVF
Method in brief: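 5 µM NHis6-PHD2(181–426) in Tris-HCl pH 7.8 with 50 µM HIF-1α(556–574) peptide, 1 mg/mL BSA, 0.3 mg/mL catalase, 2 mM ascorbate, 1 mM DTT. Started with 35 µM α-ketoglutarate, 10 min at 30 °C, quenched by 60 s boiling. Conversion by C18 HPLC at 218 nm, relative to no-inhibitor control; three independent experiments.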

[3] = Binding affinity to Fe(2) assessed as Fe(compound)2+/3 complex formation at 150 uM in Tris buffer at pH 7.8 at 30 degC
Method in brief: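 Assay buffer: 50 mM Tris-HCl pH 7.8, 1% w/v BSA, 100 µg/mL catalase, 2 mM sodium ascorbate, 100 µM AKG, 100 µM DTT, 50 µM FeSO4. Incubated at 30 °C with or without ligand (150 µM). Fe(ligand)3 2+ complex detected by UV–Vis spectrophotometry.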

[4] = molecular target: T1, Prolyl 4-hydroxylase subunit alpha-1 (Homo sapiens, UniProt P13674); assay: Inhibition of human recombinant CP4H1 expressed in Escherichia coli Origami B(DE3) pre-incubated for 2 mins followed by alpha-ketoglutarate addition using dansylGlyProProGlyOEt substrate in Tris-HCl buffer at pH 7.8 at 30 degC by HPLC method
T1 sequence (P13674 whole entry): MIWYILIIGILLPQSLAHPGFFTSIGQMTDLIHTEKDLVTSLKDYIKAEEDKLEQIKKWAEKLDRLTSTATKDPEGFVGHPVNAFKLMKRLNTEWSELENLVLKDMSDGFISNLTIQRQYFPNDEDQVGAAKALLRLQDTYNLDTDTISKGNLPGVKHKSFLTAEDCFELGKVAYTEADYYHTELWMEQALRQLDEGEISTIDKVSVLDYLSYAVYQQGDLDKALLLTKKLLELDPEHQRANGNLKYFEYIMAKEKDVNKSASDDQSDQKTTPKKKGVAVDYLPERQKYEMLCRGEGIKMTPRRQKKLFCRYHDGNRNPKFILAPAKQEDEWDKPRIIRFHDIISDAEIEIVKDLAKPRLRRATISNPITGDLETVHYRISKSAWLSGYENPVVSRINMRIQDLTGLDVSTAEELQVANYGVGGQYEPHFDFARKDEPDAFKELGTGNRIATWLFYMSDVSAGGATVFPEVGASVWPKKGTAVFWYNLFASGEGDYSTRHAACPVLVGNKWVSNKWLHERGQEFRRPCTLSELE

[5] = molecular target: T1, Prolyl 4-hydroxylase subunit alpha-1; assay: Inhibition of human recombinant CP4H1 expressed in Escherichia coli Origami B(DE3) pre-incubated for 2 mins followed by alpha-ketoglutarate addition using dansylGlyProProGlyOEt substrate in Tris-HCl buffer at pH 7.8 at 30 degC by HPLC based Cheng-Prussoff equation method
[6] = molecular target: T1, Prolyl 4-hydroxylase subunit alpha-1; assay: Inhibition of human recombinant CP4H1 expressed in Escherichia coli Origami B(DE3) at 10 uM pre-incubated for 2 mins followed by alpha-ketoglutarate addition using dansylGlyProProGlyOEt substrate in Tris-HCl buffer at pH 7.8 at 30 degC by HPLC method
[7] = Inhibition of human collagen prolyl 4-hydroxylase

SMILES | EC50 ([1]; read-out: EC50) [µM] | inhibition [2] | Activity [3] | IC50 [4] [µM] | Ki [5] [µM] | inhibition [6] | Ki [7] [µM] | EC50 [1]
O=C(O)c1ccc(-c2ccc(C(=O)O)cn2)nc1 | 112 | inactive | Active | 0.84 | 0.14 |  |  | 
O=C(O)c1ccc(C(=O)O)nc1 [PYRIDINE-2,5-DICARBOXYLIC ACID] |  | inactive |  | 15 | 2.6 | Active | 0.8 | 
O=C(O)c1cccnc1-c1ncccc1C(=O)O |  |  |  |  |  |  |  | Not Active
O=C(O)c1ccc(-c2cccc(C(=O)O)n2)nc1 | 27 | inactive |  |  |  |  |  | 
O=C(O)c1cccc(-c2cccc(C(=O)O)n2)n1 |  | inactive |  |  |  |  |  | Not Active
O=C(O)c1ccnc(C(=O)O)c1 |  | Active |  |  |  |  |  | 
O=C(O)c1ccc(-c2cc(C(=O)O)ccn2)nc1 | 78 | Active | Active | 1.2 | 0.2 | > 90% |  | 
O=C(O)c1ccnc(-c2cccc(C(=O)O)n2)c1 | 26 | inactive |  |  |  |  |  | 
O=C(O)CNC(=O)C(=O)O |  | Active |  |  |  |  |  | 
c1ccc(-c2ccccn2)nc1 | 43 |  | Active |  |  | inactive |  | 
O=C(O)c1ccnc(-c2cc(C(=O)O)ccn2)c1 | 38 | Active | Active |  |  | Active |  | 

From ChEMBL document CHEMBL3585337, “Selective inhibition of prolyl 4-hydroxylases by bipyridinedicarboxylates” (Bioorg Med Chem, 2015)
